Holding throughout (type): functional
Test [1] deals with Cooperia oncophora. Nature of the test: Anthelmintic efficacy against adult Cooperia oncopphora (C.o) in sheep at dose of 0.25 mg/kg administered orally. The conditions noted are these: route oral. Put shortly: (§1)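 Lambs experimentally infected with mixed gastrointestinal nematodes (H. contortus, O. circumcincta, T. axei, T. colubriformis, C. oncophora, Oe. columbianum) were dosed orally, 1–3 sheep per dose. An untreated infected group of 6 was included, with worm burdens given as the geometric mean number of worms per lamb. Efficacy was scored against adult and, where listed, EL4 stages.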

Test [2] has as its system Cooperia oncophora. Nature of the test: Anthelmintic efficacy against adult Cooperia oncopphora (C.o) in sheep at dose of 0.15 mg/kg administered orally. The conditions noted are these: route oral. Put shortly:
as §1

The subject of test [3] is Haemonchus contortus. Put plainly: Anthelmintic efficacy against adult Haemonchus contortus (H.c) in sheep at dose of 0.15 mg/kg administered orally. The conditions noted are these: route oral. The essentials: as §1
Test [4] relates to Haemonchus contortus. Nature of the test: Anthelmintic efficacy against adult Haemonchus contortus (H.c) in sheep at dose of 0.25 mg/kg administered orally. The conditions noted are these: route oral. The essentials: as §1
Test [5] relates to Oesophagostomum columbianum. Put plainly: Anthelmintic efficacy against Oseophagostomum columbianum (Oe. c) in sheep at dose of 0.15 mg/kg administered orally. The conditions noted are these: route oral. Put shortly:
as §1

Test [6] concerns Oesophagostomum columbianum. Nature of the test: Anthelmintic efficacy against Oseophagostomum columbianum (Oe. c) in sheep at dose of 0.25 mg/kg administered orally. The conditions noted are these: route oral. The essentials: as §1
In test [7] the test system is Teladorsagia circumcincta. Put plainly: Anthelmintic efficacy against immature (EL4) Ostertagia circumcincta (O. c) in sheep at dose of 0.15 mg/kg administered orally; 20-59%.
Test [8] relates to Teladorsagia circumcincta. Nature of the test: Anthelmintic efficacy against adult (EL4) Ostertagia circumcincta (O. c) in sheep at dose of 0.15 mg/kg administered orally. The conditions noted are these: route oral. The essentials:
as §1

The test system of test [9] is Teladorsagia circumcincta. Nature of the test: Anthelmintic efficacy against adult Ostertagia circumcincta (O. c) in sheep at dose of 0.25 mg/kg administered orally. The settings on record: route oral. The essentials: as §1
The subject of test [10] is Trichostrongylus axei. Put plainly: Anthelmintic efficacy against Trichostrongylus axei (T.a) in sheep at dose of 0.15 mg/kg administered orally. The settings on record: route oral. Put shortly:
as §1

The subject of test [11] is Trichostrongylus axei. Nature of the test: Anthelmintic efficacy against Trichostrongylus axei (T.a) in sheep at dose of 0.25 mg/kg administered orally. The settings on record: route oral. The essentials:
as §1

In test [12] the test system is Trichostrongylus colubriformis. Nature of the test: Minimal dose necessary to eliminate > 83% of Trichostrongylus colubriformis infection in gerbils.
The subject of test [13] is Trichostrongylus colubriformis. Put plainly: Anthelmintic efficacy against Trichostrongylus colubriformis (T.c) in sheep at dose of 0.15 mg/kg administered orally. The conditions noted are these: route oral. The essentials:
as §1

The test system of test [14] is Trichostrongylus colubriformis. Nature of the test: Anthelmintic efficacy against Trichostrongylus colubriformis (T.c) in sheep at dose of 0.25 mg/kg administered orally. The settings on record: route oral. The essentials:
as §1

The subject of test [15] is Cooperia oncophora. Put plainly: Anthelmintic efficacy against immature (EL4) Cooperia oncopphora (C.o) in sheep at dose of 0.025 mg/kg administered orally; 0-19%. The essentials: (§2)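 Lambs were experimentally infected with mixed gastrointestinal nematodes: Haemonchus contortus, Ostertagia circumcincta, Trichostrongylus axei, T. colubriformis, Cooperia oncophora and Oesophagostomum columbianum. Dosing was oral, in mg/kg, with 3 sheep per dose group. An untreated infected group of 6 sheep served as reference, with worm burdens given as the geometric mean per lamb. Immature (EL4) and adult worms were scored separately.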

For test [16], the system named is Cooperia oncophora. Nature of the test: Anthelmintic efficacy against immature (EL4) Cooperia oncopphora (C.o) in sheep at dose of 0.1 mg/kg administered orally. The settings on record: route oral. Put shortly:
as §2

Test [17] deals with Cooperia oncophora. Nature of the test: Anthelmintic efficacy against adult Cooperia oncopphora (C.o) in sheep at dose of 0.025 mg/kg administered orally; 20-59%. The essentials: as §2
In test [18] the test system is Cooperia oncophora. Nature of the test: Anthelmintic efficacy against adult Cooperia oncopphora (C.o) in sheep at dose of 0.1 mg/kg administered orally. The settings on record: route oral. The essentials: as §2
Test [19] has as its system Haemonchus contortus. Put plainly: Anthelmintic efficacy against immature (EL4) Haemonchus contortus (H.c) in sheep at dose of 0.05 mg/kg administered orally. The conditions noted are these: route oral. The essentials: as §2
Test [20] relates to Haemonchus contortus. Put plainly: Anthelmintic efficacy against immature (EL4) Haemonchus contortus (H.c) in sheep at dose of 0.1 mg/kg administered orally. The settings on record: route oral. Put shortly: as §2
In test [21] the test system is Haemonchus contortus. Nature of the test: Anthelmintic efficacy against adult Haemonchus contortus (H.c) in sheep at dose of 0.025 mg/kg administered orally. The conditions noted are these: route oral. The essentials:
as §2

Test [22] has as its system Haemonchus contortus. Put plainly: Anthelmintic efficacy against adult Haemonchus contortus (H.c) in sheep at dose of 0.05 mg/kg administered orally. The conditions noted are these: route oral. Put shortly:
as §2

The subject of test [23] is Haemonchus contortus. Put plainly: Anthelmintic efficacy against adult Haemonchus contortus (H.c) in sheep at dose of 0.1 mg/kg administered orally. The settings on record: route oral. Put shortly:
as §1

Test [24] relates to Haemonchus contortus. Put plainly: Anthelmintic efficacy against immature (EL4) Haemonchus contortus (H.c) in sheep at dose of 0.025 mg/kg administered orally. The settings on record: route oral. Put shortly: as §2
Test [25] concerns Oesophagostomum columbianum. Put plainly: Anthelmintic efficacy against Oseophagostomum columbianum (Oe. c) in sheep at dose of 0.05 mg/kg administered orally. The conditions noted are these: route oral. The essentials: as §2
For test [26], the system named is Oesophagostomum columbianum. Nature of the test: Anthelmintic efficacy against Oseophagostomum columbianum (Oe. c) in sheep at dose of 0.1 mg/kg administered orally. The settings on record: route oral. Put shortly:
as §1

For test [27], the system named is Teladorsagia circumcincta. Put plainly: Anthelmintic efficacy against immature (EL4) Ostertagia circumcincta (O. c) in sheep at dose of 0.05 mg/kg administered orally. The settings on record: route oral. The essentials:
as §2

The subject of test [28] is Teladorsagia circumcincta. Nature of the test: Anthelmintic efficacy against immature (EL4) Ostertagia circumcincta (O. c) in sheep at dose of 0.1 mg/kg administered orally. The settings on record: route oral. Put shortly:
as §2

Test [29] deals with Teladorsagia circumcincta. Put plainly: Anthelmintic efficacy against immature (EL4) Ostertagia circumcincta (O. c) in sheep at dose of 0.025 mg/kg administered orally; 20-59%. The essentials: as §2
Test [30] concerns Teladorsagia circumcincta. Put plainly: Anthelmintic efficacy against […] (EL4) Ostertagia circumcincta (O. c) in sheep at dose of 0.025 mg/kg administered orally; 60-89%. Put shortly: as §2
The test system of test [31] is Teladorsagia circumcincta. Nature of the test: Anthelmintic efficacy against adult Ostertagia circumcincta (O. c) in sheep at dose of 0.05 mg/kg administered orally. The settings on record: route oral. Put shortly: as §2
In test [32] the test system is Teladorsagia circumcincta. Put plainly: Anthelmintic efficacy against adult Ostertagia circumcincta (O. c) in sheep at dose of 0.1 mg/kg administered orally. The conditions noted are these: route oral. The essentials: as §1
The test system of test [33] is Trichostrongylus axei. Put plainly: Anthelmintic efficacy against Trichostrongylus axei (T.a) in sheep at dose of 0.025 mg/kg administered orally; 60-89%. Put shortly: as §2
Test [34] relates to Trichostrongylus axei. Nature of the test: Anthelmintic efficacy against Trichostrongylus axei (T.a) in sheep at dose of 0.05 mg/kg administered orally. The conditions noted are these: route oral. Put shortly: as §2
Test [35] deals with Trichostrongylus colubriformis. Nature of the test: Anthelmintic efficacy against Trichostrongylus colubriformis (T.c) in sheep at dose of 0.025 mg/kg administered orally; 60-89%. Put shortly: as §2
Test [36] has as its system Trichostrongylus colubriformis. Put plainly: Anthelmintic efficacy against Trichostrongylus colubriformis (T.c) in sheep at dose of 0.05 mg/kg administered orally. The conditions noted are these: route oral. The essentials:
as §2

For test [37], the system named is Trichostrongylus colubriformis. Put plainly: Anthelmintic efficacy against Trichostrongylus colubriformis (T.c) in sheep at dose of 0.1 mg/kg administered orally. The settings on record: route oral. Put shortly:
as §2

Test [38] has as its system Cooperia oncophora. Nature of the test: Anthelmintic efficacy against adult Cooperia oncopphora (C.o) in sheep at dose of 0.05 mg/kg administered orally. The settings on record: route oral. The essentials:
as §2

Test [39] concerns Cooperia oncophora. Put plainly: Anthelmintic efficacy against immature (EL4) Cooperia oncopphora (C.o) in sheep at dose of 0.05 mg/kg administered orally. The settings on record: route oral. Put shortly: as §2
For test [40], the system named is Trichostrongylus axei. Put plainly: Anthelmintic efficacy against Trichostrongylus axei (T.a) in sheep at dose of 0.1 mg/kg administered orally. The conditions noted are these: route oral. The essentials: as §1
Test [41] relates to Oesophagostomum columbianum. Nature of the test: Anthelmintic efficacy against Oseophagostomum columbianum (Oe. c) in sheep at dose of 0.025 mg/kg administered orally. The conditions noted are these: route oral. The essentials:
as §2

The test system of test [42] is Cooperia curticei. Put plainly: Anthelmintic efficacy against adult Cooperia curticei. in sheep at dose of 0.1 mg/kg administered subcutaneously. The settings on record: route subcutaneous.
In test [43] the test system is Cooperia curticei. Nature of the test: Anthelmintic efficacy against immature (EL4) Cooperia curticei. in sheep at dose of 0.1 mg/kg administered subcutaneously. The conditions noted are these: route subcutaneous.
The subject of test [44] is Haemonchus contortus. Nature of the test: Anthelmintic efficacy against adult Haemonchus contortus (H.c) in sheep at dose of 0.1 mg/kg administered subcutaneously. The conditions noted are these: route subcutaneous. Put shortly:
(§3)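 Experimentally infected lambs carrying mixed nematode species each received 0.1 mg/kg by subcutaneous injection, one sheep per treatment. An untreated infected group of 6 lambs served as comparison, with worm burdens given as the geometric mean number of worms per lamb. Efficacy was scored for each parasite species.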

In test [45] the test system is Oesophagostomum columbianum. Put plainly: Anthelmintic efficacy against Oseophagostomum columbianum (Oe. c) in sheep at dose of 0.1 mg/kg administered subcutaneously. The conditions noted are these: route subcutaneous. Put shortly: as §3
The subject of test [46] is Trichostrongylus axei. Nature of the test: Anthelmintic efficacy against Trichostrongylus axei (T.a) in sheep at dose of 0.1 mg/kg administered subcutaneously; 60-89. The settings on record: route subcutaneous. Put shortly: as §3
In test [47] the test system is Trichostrongylus colubriformis. Nature of the test: Anthelmintic efficacy against Trichostrongylus colubriformis (T.c) in sheep at dose of 0.1 mg/kg administered subcutaneously. The conditions noted are these: route subcutaneous. Put shortly: as §3

In the case of `CC[C@H](C)[C@H]1O[C@]2(C=C[C@@H]1C)C[C@@H]1C[C@@H](C/C=C(\C)[C@@H](O[C@H]3C[C@@H](OC)[C@@H](O[C@H]4C[C@@H](OC)[C@@H](OC(C)=O)[C@H](C)O4)[C@H](C)O3)[C@@H](C)/C=C/C=C3\CO[C@@H]4[C@H](OC(C)=O)C(C)=C[C@@H](C(=O)O1)[C@]34O)O2`, the Efficacy in test [1], in test [2], in [3], in [4], in test [5] and in [6] was more than 90% throughout. Besides, the Efficacy in [7] was 20%; in test [8], more than 90%; in test [9], more than 90%; in test [10], more than 90%; in [11] it was more than 90%; in [13], more than 90%. Further, the Efficacy in test [14] is listed as more than 90%. The Dose in test [12] was 0.25 mg/kg.
For the compound `CC[C@H](C)[C@H]1O[C@]2(C=C[C@@H]1C)C[C@@H]1C[C@@H](C/C=C(\C)[C@@H](O[C@H]3C[C@H](OC)[C@@H](O[C@H]4C[C@H](OC)[C@@H](O)[C@H](C)O4)[C@H](C)O3)[C@@H](C)/C=C/C=C3\CO[C@@H]4[C@H](O)C(C)=C[C@@H](C(=O)O1)[C@]34O)O2` [ABAMECTIN COMPONENT B1A], the Efficacy is listed as 0% in test [15]; more than 90% in test [16]; 20% in test [17]; more than 90% in test [18]; more than 90% in test [19]; more than 90% in test [20]. In addition, the Efficacy in test [21], in test [22], in test [23], in test [24], in test [25] and in test [26] was more than 90% throughout. Besides, the Efficacy is reported as more than 90% in [27]; more than 90% in test [28]; 20% in test [29]; 60% in test [30]; more than 90% in test [31]; more than 90% in test [32]. The Efficacy is reported as 60% in test [33]; more than 90% in test [34]; 60% in test [35]; more than 90% in test [36]; more than 90% in test [37]; more than 90% in test [38]. For the same compound, the Efficacy in [39], in [40] and in test [41] was more than 90% in each case. In test [12], this compound yielded a Dose of 0.025 mg/kg.
With `CC[C@H](C)[C@H]1O[C@]2(C=C[C@@H]1C)C[C@@H]1C[C@@H](C/C=C(\C)[C@@H](O[C@H]3C[C@@H](OC)[C@@H](O[C@H]4C[C@@H](OC)[C@@H](OC(=O)CCC(=O)O)[C@H](C)O4)[C@H](C)O3)[C@@H](C)/C=C/C=C3\CO[C@@H]4[C@H](O)C(C)=C[C@@H](C(=O)O1)[C@]34O)O2`, the Efficacy is more than 90% in test [42]; more than 90% in test [43]; more than 90% in test [44]; more than 90% in test [45]; 60% in test [46]; more than 90% in [47]. For the same compound, the Dose in test [12] came to 0.03 mg/kg.

Values taken from ChEMBL document CHEMBL1122071, “Avermectin acyl derivatives with anthelmintic activity” (1982).
